Measured values: ChEMBL document CHEMBL4732156, “Novel boronium salt exhibits substantial antibacterial activity when compared to a commercial quaternary ammonium disinfectant” (Bioorg Med Chem Lett, 2021)
Active and inactive are the calls of the source. The rule behind the calls is not given here.

Assays:
Escherichia coli [1] = assay: Bactericidal activity against Escherichia coli ATCC 25922 incubated for 24 hrs followed by transferring and culturing on SBA plate and measured after 18 to 24 hrs by agar plate based analysis; assay type: functional; details: time 42-48 hrs
Outline: (§1)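 After 24 h of microdilution (about 5.0×10^5 CFU/mL, Mueller–Hinton broth, 37 °C, 100 rpm), 100 µL from each clear well, including the MIC well, is spread on 5% sheep blood agar. Plates are incubated 18–24 h at 37 °C. MBC is the first concentration giving zero colonies.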

Escherichia coli [2] = assay: Antibacterial activity against Escherichia coli ATCC 25922 at 1:8 dilution incubated for 24 hrs by disc diffusion method; assay type: functional, organism-based
Outline: (§2)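 Kirby-Bauer disc diffusion. 6 mm paper discs are loaded with 20 µL of the 1:8 (2.81 mg/mL) or 1:128 (0.17 mg/mL) dilution, dried 30 min and stored at 4–8 °C. A lawn of about 5.0×10^5 CFU/mL is swabbed onto Mueller–Hinton agar with the plate spinning. Plates are incubated 24 h at 37 °C and the inhibition zone is measured in mm by digital caliper.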

Escherichia coli [3] = assay: Antibacterial activity against Escherichia coli ATCC 25922 assessed as reduction in bacterial growth incubated for 24 hrs by turbidity based analysis; assay type: functional
Outline: (§3)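 Broth microdilution in Mueller–Hinton broth. Agents start from 4.5% stocks and are diluted two-fold in deionized water. Final well range is 22.5 to 0.02 mg/mL; inoculum is about 5.0×10^5 CFU/mL from 18–24 h SBA colonies. Plates are incubated 18–24 h at 37 °C in ambient air at 100 rpm. MIC is the lowest concentration giving a clear well on mirrored 3X visual reading.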

Erythrocyte [4] = assay: Induction of hemolysis in RBC (unknown origin) at higher concentration; assay type: cell-based
Staphylococcus aureus [5] = assay: Antibacterial activity against Staphylococcus aureus ATCC 29213 assessed as zone of inhibition at 1:128 dilution incubated for 24 hrs by disc diffusion method; assay type: functional; outline: as §2
Staphylococcus aureus [6] = assay: Antibacterial activity against Staphylococcus aureus ATCC 29213 assessed as zone of inhibition at 1:8 dilution incubated for 24 hrs by disc diffusion method; assay type: functional; outline: as §2
Escherichia coli [7] = assay: Potency index, ratio of MIC of BacDown QAC to MIC of compound for antibacterial activity against Escherichia coli ATCC 25922 assessed as reduction in bacterial growth incubated for 24 hrs by turbidity based analysis; assay type: functional
Staphylococcus aureus [8] = assay: Antibacterial activity against Staphylococcus aureus ATCC 29213 assessed as reduction in bacterial growth incubated for 24 hrs by turbidity based analysis; assay type: functional; outline: as §3
Staphylococcus aureus [9] = assay: Bactericidal activity against Staphylococcus aureus ATCC 29213 incubated for 24 hrs followed by transferring and culturing on SBA plate and measured after 18 to 24 hrs by agar plate based analysis; assay type: functional; details: time 42-48 hrs; outline: as §1
Pseudomonas aeruginosa [10] = assay: Antibacterial activity against Pseudomonas aeruginosa ATCC 27853 at 1:128 dilution incubated for 24 hrs by disc diffusion method; assay type: functional, organism-based; outline: as §2
Staphylococcus aureus [11] = assay: Potency index, ratio of MIC of BacDown QAC to MIC of compound for antibacterial activity against Staphylococcus aureus ATCC 29213 assessed as reduction in bacterial growth incubated for 24 hrs by turbidity based analysis; assay type: functional
Escherichia coli [12] = assay: Antibacterial activity against Escherichia coli ATCC 25922 at 1:128 dilution incubated for 24 hrs by disc diffusion method; assay type: functional, organism-based; outline: as §2
Pseudomonas aeruginosa [13] = assay: Antibacterial activity against Pseudomonas aeruginosa ATCC 27853 assessed as reduction in bacterial growth incubated for 24 hrs by turbidity based analysis; assay type: functional; outline: as §3
Pseudomonas aeruginosa [14] = assay: Potency index, ratio of MIC of BacDown QAC to MIC of compound for antibacterial activity against Pseudomonas aeruginosa ATCC 27853 assessed as reduction in bacterial growth incubated for 24 hrs by turbidity based analysis; assay type: functional
Pseudomonas aeruginosa [15] = assay: Bactericidal activity against Pseudomonas aeruginosa ATCC 27853 incubated for 24 hrs followed by transferring and culturing on SBA plate and measured after 18 to 24 hrs by agar plate based analysis; assay type: functional; details: time 42-48 hrs; outline: as §1
Erythrocyte [16] = assay: Induction of hemolysis in RBC (unknown origin) at lower concentration; assay type: cell-based
Pseudomonas aeruginosa [17] = assay: Antibacterial activity against Pseudomonas aeruginosa ATCC 27853 at 1:8 dilution incubated for 24 hrs by disc diffusion method; assay type: functional, organism-based; outline: as §2

MIC (Escherichia coli [3]) [µg/mL] | MIC (Staphylococcus aureus [8]) [µg/mL] | MIC (Pseudomonas aeruginosa [13]) [µg/mL] | Structure (SMILES) | MBC (Escherichia coli [1]) [µg/mL] | Activity (Escherichia coli [2]) | Activity (Erythrocyte [4]) | inhibition zone (IZ) (Staphylococcus aureus [5]) [mm] | inhibition zone (IZ) (Staphylococcus aureus [6]) [mm] | Ratio (Escherichia coli [7]) | MBC (Staphylococcus aureus [9]) [µg/mL] | Activity (Pseudomonas aeruginosa [10]) | Ratio (Staphylococcus aureus [11]) | Activity (Escherichia coli [12]) | Ratio (Pseudomonas aeruginosa [14]) | MBC (Pseudomonas aeruginosa [15]) [µg/mL] | Activity (Erythrocyte [16]) | Activity (Pseudomonas aeruginosa [17])
40 | 20 | 170 | CCCCCCCCCCCCCCCC[N+](C)(C)[BH2-][N+](C)(C)Cc1ccccc1.I | 40 | inactive | Toxic | 7.6 | 14.8 | 4 | 40 | inactive | 4 | inactive | 8 | 170 | Non-Toxic | inactive
> 22500 | > 22500 | > 22500 | CCCCCCCCCCCCCCCC[N+](C)(C)[BH2-][N+](C)(C)C.I | – | inactive | Toxic | – | – | – | – | inactive | – | inactive | – | – | Non-Toxic | inactive
